SUMO HTRF inh – SUMOylation inhibition; inhibition, % at 35 µM; AID 2006; P63279; HTRF SUMOylation assay, SAE1/SAE2 + UBC9, in vitro; 290,000 tested, 0.36% active; in the data active = inhibition above about 50%, passing the limit was not always enough
CTSL1 counter – cathepsin L1 inhibition, PFM18AAP counter-screen; recombinant F. hepatica cathepsin L1, Z-Leu-Arg-MCA fluorescence; inhibition, % at 5.96 µM; 300,000 tested, 0.49% active; AID 1906;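 active = inhibition above the mean of all tested compounds plus 3 SD, set per screening campaign, cut at about 17% in these data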;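 note: 0% = plate median of test compound wells and 100% = 1 µM Z-Phe-Ala-diazomethylketone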
TDP2 inh – blocks human TDP2 phosphodiesterase activity; AID 720702; inhibition, % at 12.8 µM; recombinant TDP2, T5PNP hydrolysis, p-nitrophenol absorbance 415 nm; 370,000 tested, 0.34% active;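 active = inhibition above the mean of all tested compounds plus 3 SD, set per campaign, cut at about 25% in these data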;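 note: 0% = DMSO with enzyme and 100% = buffer with substrate but no TDP2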
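Incubation: 2 h at 37 °C; Test system: recombinant human TDP2; Quantity: enzyme 120 nM; Read-out basis: percent inhibition; Medium: 50 mM Tris-HCl pH 7.5 with Mg2+, KCl, DTT, BSA; Repeats: single replicate; Compound: 12.8 µM single point, 1% DMSO; Signal: epi absorbance; Reagent: 5 mM T5PNP chromogenic substrate; Benchmarks: no-enzyme high, DMSO-plus-enzyme low.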
NSD2 HMT inh – blocks human histone methyltransferase NSD2; O96028; NSD2 peptide methylation, AlphaScreen, 120 min; inhibition, % at 12.5 µM; 310,000 tested, 0.54% active; in the data active = inhibition above about 50%
AlphaScreen art – interferes with AlphaScreen signal, flagging NSD2 false positives. shares compounds with NSD2 HMT inh. AlphaScreen artifact counterscreen, preloaded methylated H4 peptide. AC35, µM (highest dose often 10 µM), without a hit: top-dose activity change, negative = signal loss. 1,500 tested, 9.4% active. AID 1053174; call rule not given here
The depositor's hits bear a star; . = no result shown. A selection: hits, their analogues and other compounds. The true share with any hit is near 1.2%.

SMILES | SUMO HTRF inh | CTSL1 counter | TDP2 inh | NSD2 HMT inh | AlphaScreen art
Cc1ccc(C)c(NC(=S)Nc2cccc3cnccc23)c1 | 99.4 | 0.3 | 6.8 | 97.6* | -6.1%
CC(C)(C#N)NC(=O)C1CCCN1S(=O)(=O)c1ccc2ccccc2c1 (configuration not stated) | 8.2 | 0.5 | 4.5 | 109.2* | -2.1%
CN(Cc1ccccc1C(F)(F)F)C(=O)C1CCC(=O)N(CC2CCCCC2)C1 (configuration not stated) | . | . | -3.1 | -1.6 | .
Cc1csc(SCC(=O)Nc2ccc3c(c2)OCCO3)n1 | 7.7 | -1.7 | -1.2 | 62.0* | -0.4%
Oc1ccccc1/C=N/Nc1cc(N2CCCC2)nc(N2CCCC2)n1 | 14.0 | -2.4 | -4.9 | 53.6* | -14.1%
COc1cccc(C(=O)N[C@H](C(=O)N2CCC[C@H]2C(=O)NCc2ccccc2)C2CCCCC2)c1 | . | . | -6.5 | -0.9 | .
COc1ccc(NC(=O)COC(=O)CCNC(=O)c2ccccc2)cc1OC | . | . | . | 3.8 | .
CCNCCC(=O)N1c2ccccc2Sc2ccc(C(F)(F)F)cc21 | -3.7 | -3.1 | 11.1 | 78.4* | -6.8%
O=C(O)CC1S/C(=N/N=C/c2ccc(-c3ccc(Cl)cc3[N+](=O)[O-])o2)NC1=O (configuration not stated) | 17.6 | 2.9 | -8.3 | 60.4* | -7.8%
C/C(CC(=O)NCCCN1CCOCC1)=N\NC(=O)COc1ccc(Cl)cc1 | 2.6 | 2.0 | 7.8 | 65.2* | -7.0%
CCOc1cc(N2CCOCC2)c(OCC)cc1NC(=O)c1cnccn1 | . | . | -10.0 | 64.3* | -7.3%
Fc1ccccc1NC(=S)Nc1cccc2cnccc12 | 98.0* | -0.9 | 4.9 | 99.3* | -3.8%
O=C(OCc1ccc([N+](=O)[O-])cc1)c1cc(=O)c2ccccc2o1 | 5.1 | 1.8 | -6.7 | 115.2* | -1.4%
CN1CCN(S(=O)(=O)c2ccc(NC(=O)COc3ccccc3)cc2)CC1 | 25.8 | 8.6 | 4.3 | . | .
CN1CCN(C(c2ccc(Br)cc2)c2cc(Cl)c3cccnc3c2O)CC1 (configuration not stated) | -44.6 | 0.7 | -18.1 | 4.8 | .
O=C(Nc1cccnc1)c1ccc(COc2ccccc2Cl)o1 | -7.2 | -2.0 | -8.0 | 126.7* | -1.3%
CC(/C=C1\SC(=S)N(NS(=O)(=O)c2ccccc2)C1=O)=C\c1ccccc1 | 39.6 | 6.6 | -8.6 | 54.7* | -10.0%
Nc1nc(COC(=O)c2ccco2)nc(Nc2ccccc2)n1 | . | . | -6.0 | 53.2* | -3.4%
COc1ccc(S(=O)(=O)NC2CCN(C#N)CC2)cc1 | . | . | 1.4 | . | .
CC(C)[n+]1ccn(C2=C([O-])c3ccccc3C(=O)/C2=N\S(=O)(=O)c2ccccc2)c1 | 21.2 | 6.1 | 20.2 | 95.9* | 3.6%
Oc1ccc(/C=N/Nc2cc(N3CCOCC3)nc(N3CCOCC3)n2)cc1O | -8.1 | -0.3 | 6.6 | 105.6* | -18.3%
O=[N+]([O-])c1ccc(N=Nc2ccc(O)cc2O)cc1 | 1.2 | 11.6 | -1.6 | 36.8 | .
O=C(COc1ccc(C(=O)NCC2CCCO2)cc1)Nc1cccc(C(F)(F)F)c1 (configuration not stated) | . | -2.8 | 2.0 | -1.7 | .
C[C@H]1C2CC(OC(=O)Nc3ccc(C#N)cc3)C(C2)[C@H]2CCCCN21 (some centres not stated) | . | . | 3.7 | . | .
CCN(CC)C(=O)CC[C@H]1CC[C@]2(CCCN(C(=O)c3ccco3)C2)O1 | . | . | 2.8 | . | .
SMILES | SUMO HTRF inh | CTSL1 counter | TDP2 inh | NSD2 HMT inh | AlphaScreen art
C/C(=N\NC(=O)CSc1nc2ccccc2o1)c1ccc(O)cc1 | 11.0 | 0.4 | 6.1 | 51.2* | -4.8%
Cc1cccc2c(N=NC(=O)c3ccc(NS(=O)(=O)c4cccs4)cc3)c(O)[nH]c12 | . | . | -1.3 | 63.7* | -8.4%
Cc1ccc(C)c(S(=O)(=O)N2CCCOC2CNC(=O)C(=O)NCc2ccc3c(c2)OCO3)c1 (configuration not stated) | 5.1 | 0.3 | -2.6 | 1.2 | .
O=[N+]([O-])c1ccc(N/N=C/c2cccs2)nc1 | . | 3.9 | -7.3 | 52.4* | -1.4%
COc1ccc(CN(C(=O)c2cccs2)c2ccccc2C(=O)O)cc1 | 17.2 | -0.6 | 7.6 | -2.3 | .
CCCC(=O)Nc1cc(C)cn(Cc2c(F)cccc2Cl)c1=O | -9.0 | -1.9 | -1.0 | 75.8* | -7.6%
COCc1cc(N2CCNC[C@H]2C)ccc1N1C[C@@H](C)O[C@@H](C)C1 | . | . | 6.4 | . | .
COCC(=O)N(c1ccc(C(C)(C)C)cc1)C(C(=O)NC(C)(C)C)c1cccnc1 (configuration not stated) | . | . | -6.9 | . | .
CCOC(=O)C1=C(C(=O)OCC)C2N(Cc3ccc(C#N)cc3)c3ccccc3[C@@]23C[C@@H](C(=O)OC)N(S(=O)(=O)c2cccs2)C3=N1 (some centres not stated) | . | . | 3.3 | . | .
O=C(O)c1cc(S(=O)(=O)Nc2ccc3cn[nH]c3c2)ccc1O | . | . | 9.5 | 3.4 | .
CCOc1ccc2nc3cc(N=Nc4ccc(N)nc4N)ccc3c(N)c2c1 | . | . | . | 59.0* | -11.8%
CCOC(=O)c1ccc(N(CCC2CO2)S(=O)(=O)c2ccc(C)cc2)cc1 (configuration not stated) | . | . | -9.0 | -2.0 | .
O=C(CSc1nnc(COc2ccc(Cl)cc2)o1)N(c1ccccc1)C1CCS(=O)(=O)C1 (configuration not stated) | . | . | -11.9 | -1.1 | .
CC(=O)N=Cc1c(C)c(C#N)c(=O)n(C)c1O | 33.1 | 0.2 | 21.0 | 100.7* | -4.7%
COc1ccc(CCN2CCCC(CN(C)Cc3cc(Cl)c(O)c(OC)c3)C2)cc1 (configuration not stated) | 15.9 | . | 7.6 | 15.8 | .
CC(C)n1c(NCc2nc3ccccc3n2C)nc2ccccc21 | 11.4 | 1.7 | 7.5 | 119.7* | 5.0%
O=C(CSc1ccc(Cl)cc1)NCc1ccncc1 | 3.8 | 2.2 | 4.9 | -1.9 | .
COC(=O)C1CN(Cc2cn(Cc3ccc(C)cc3)nn2)CCS(=O)(=O)N1Cc1ccc(C)cc1 (configuration not stated) | . | . | -11.7 | . | .
Cc1ccc(C(=O)/C=C/c2ccc(-c3ccccc3[N+](=O)[O-])o2)cc1 | 21.1 | 2.9 | 9.0 | -0.3 | .
O=C(NCCN1C(=O)C2C3C=CC(C3)C2C1=O)Nc1cccnc1 (configuration not stated) | 3.9 | 3.0 | 3.2 | . | .
O=C(N[C@H](Cc1ccccc1)C(=O)N1CCN(CC(=O)N2CCCC2)CC1)[C@H]1O[C@@H](n2ccc(=O)[nH]c2=O)[C@H](O)[C@@H]1O | . | . | -7.0 | . | .
Cn1c(SCC(=O)Nc2ccc3c(c2)OCCO3)nnc1-c1ccncc1 | -4.1 | -1.3 | -0.3 | 77.0* | -4.6%
CC(=O)c1cc(O)c2ccccc2c1O | 48.5 | -3.9 | 42.2* | 78.9* | -4.6%
COc1ccc(OCCN2CCC(C(=O)NC(c3ccc(Cl)cc3)c3ncccc3C)CC2)cc1 (configuration not stated) | . | . | . | 12.3 | .
CC(C)(C)NC(=O)C(c1ccco1)N(C(=O)Cn1nnc(-c2ccc(F)cc2)n1)c1ccccc1F (configuration not stated) | 3.4 | -1.4 | -6.1 | 50.1* | -3.2%
COc1ccc(C(=O)Oc2ccc(/C=N/Nc3ccc(Cl)c(C(=O)O)c3)cc2OC)cc1 | 15.4 | 1.8 | -10.5 | 85.0* | -6.3%
COc1ccccc1CNC(=O)CCn1c(=O)oc2ccccc21 | 5.8 | 0.1 | 3.8 | . | .
C=CCC1CCCCC1=C(C#N)c1ccccc1 (configuration not stated) | . | . | -6.0 | 53.3* | -5.4%

Screens from PubChem BioAssay.
